The values below come from ChEMBL document CHEMBL4402525, “Potential Tools for Eradicating HIV Reservoirs in the Brain: Development of Trojan Horse Prodrugs for the Inhibition of P-Glycoprotein with Anti-HIV-1 Activity” (J Med Chem, 2020).

The test system of data set [1] is Human immunodeficiency virus 1. Kind of data set: Antiviral activity against HIV1 LAI infected in human 12D7 cells overexpressing p-gp assessed as reduction in P24 level at 0.08 to 1.25 uM incubated for 3 days followed by replacement of fresh medium containing compound and measured after 3 days by ELISA. Format: functional, organism-based. The conditions noted are these: M:B_Lai. The method, boiled down: (§1)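 12D7 CD4+ T cells in log phase, resuspended at 1 million/mL, infected 4 h with 500 TCID50 HIV-1 LAI, washed three times, plated at 75 000 cells/mL; compound added at 0.05% DMSO in RPMI 1640 with 10% FBS, L-glutamine and penicillin/streptomycin; medium with same compound level renewed day 3; day-6 supernatant p24 (gag) quantified by ELISA; duplicate runs.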
Background: ELISA stands for enzyme-linked immunosorbent assay.

For data set [2], the target named is T1, P-gp (ABCB1) (Homo sapiens, UniProt P08183). The data set can be described thus: Inhibition of P-gp in human 12D7-MDR cells up to 500 uM using calcein-AM as substrate after 30 mins by flow cytometric analysis relative to control. As to conditions: probe calcein-AM.
T1 sequence (P08183 whole entry): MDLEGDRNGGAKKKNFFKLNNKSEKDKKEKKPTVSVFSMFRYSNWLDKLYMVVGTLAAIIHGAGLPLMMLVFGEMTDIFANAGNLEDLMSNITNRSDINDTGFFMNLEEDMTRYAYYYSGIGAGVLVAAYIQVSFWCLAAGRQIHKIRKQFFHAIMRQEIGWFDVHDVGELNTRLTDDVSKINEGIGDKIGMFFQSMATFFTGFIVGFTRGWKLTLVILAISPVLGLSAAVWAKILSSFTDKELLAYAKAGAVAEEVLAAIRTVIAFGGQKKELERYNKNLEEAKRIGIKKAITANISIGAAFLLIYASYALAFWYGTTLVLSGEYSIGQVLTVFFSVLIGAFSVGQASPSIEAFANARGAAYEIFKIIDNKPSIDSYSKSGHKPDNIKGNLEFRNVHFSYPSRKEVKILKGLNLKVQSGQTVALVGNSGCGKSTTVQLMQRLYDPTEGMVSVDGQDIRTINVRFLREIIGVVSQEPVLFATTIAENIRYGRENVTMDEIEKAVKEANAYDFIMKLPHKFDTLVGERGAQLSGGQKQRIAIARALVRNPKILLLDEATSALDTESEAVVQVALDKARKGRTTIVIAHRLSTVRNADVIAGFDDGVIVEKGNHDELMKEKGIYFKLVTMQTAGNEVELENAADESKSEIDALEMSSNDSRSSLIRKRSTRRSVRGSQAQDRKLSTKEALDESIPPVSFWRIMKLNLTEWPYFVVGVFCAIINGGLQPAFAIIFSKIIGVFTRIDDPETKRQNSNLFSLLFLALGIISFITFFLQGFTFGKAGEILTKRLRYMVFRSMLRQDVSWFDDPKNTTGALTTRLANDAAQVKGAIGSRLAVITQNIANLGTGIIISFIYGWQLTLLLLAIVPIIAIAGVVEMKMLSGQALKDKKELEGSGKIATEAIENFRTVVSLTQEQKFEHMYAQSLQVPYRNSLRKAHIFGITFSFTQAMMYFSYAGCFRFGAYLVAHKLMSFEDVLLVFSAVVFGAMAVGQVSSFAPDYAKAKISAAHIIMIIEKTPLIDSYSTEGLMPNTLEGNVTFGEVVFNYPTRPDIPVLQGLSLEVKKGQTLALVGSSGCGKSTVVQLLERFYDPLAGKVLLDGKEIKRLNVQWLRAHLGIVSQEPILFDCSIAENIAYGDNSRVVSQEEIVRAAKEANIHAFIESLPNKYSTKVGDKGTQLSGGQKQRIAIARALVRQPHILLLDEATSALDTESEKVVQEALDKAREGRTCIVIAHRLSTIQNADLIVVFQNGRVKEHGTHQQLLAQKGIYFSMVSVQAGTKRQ
Data set [3] deals with T1, P-gp (ABCB1). Kind of data set: Inhibition of P-gp in human 12D7-MDR cells up to 500 uM using NBD-Aba as substrate after 30 mins by flow cytometric analysis relative to control. The conditions noted are these: probe NBD-Aba. On the technique in general: In flow cytometry, cells or beads pass a laser one at a time.
Data set [4] in a line: Stability of compound in PBS after 1 week by UPLC-MS analysis. The conditions noted are these: read-out: Stability. Format: physicochemical.
The nature of data set [5]: Stability of compound in RPMI medium at 100 uM after 1 week by UPLC-MS analysis. The data set is classed as physicochemical. The conditions noted are these: read-out: Stability. The method, boiled down:
(§2)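 Heterodimer at 100 μM was held at 37 °C in 12D7 cell medium with 1% DMSO. The medium was RPMI 1640 with penicillin/streptomycin, 5 mM L-glutamine and 10% FBS. Every 24 h an aliquot was quenched 1:1 with ice-cold acetonitrile containing 1.0 mM 4-methoxybenzyl alcohol, then centrifuged. Supernatant was run on C8 RP-HPLC (0.05% TFA, 15–75% acetonitrile over 30 min, UV 254 nm), in duplicate.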

Data set [6] is described as follows: Produrg conversion in pH 7.4 PBS/30% methanol assessed as GSH-mediated nelfinavir formation by measuring half life at 4 uM in presence of 10 mM GSH by UPLC-MS analysis. Format: ADME. As to conditions: pH 7.4, 4 µM. The method, boiled down: (§3)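 Heterodimer at 4 μM was incubated at 37 °C with 250 mM DTT or 10 mM GSH. The solvent was degassed 30% methanol/PBS (pH ~ 7.4) containing 5 μM quinine as internal standard. Reductant-triggered release of the monomeric drugs was followed over time and given as t1/2.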

The nature of data set [7]: Produrg conversion in pH 7.4 PBS/30% methanol assessed as DTT-mediated abacavir formation by measuring half life at 4 uM in presence of 250 mM DTT by UPLC-MS analysis. Format: ADME. The conditions noted are these: buffer, pH 7.4, 4 µM. The method, boiled down: as §3
The nature of data set [8]: Produrg conversion in pH 7.4 PBS/30% methanol assessed as DTT-mediated nelfinavir formation by measuring half life at 4 uM in presence of 250 mM DTT by UPLC-MS analysis. Format: ADME. The conditions noted are these: buffer, pH 7.4, 4 µM. The method, boiled down:
as §3

A short description of data set [9]: Produrg conversion in pH 7.4 PBS/30% methanol assessed as GSH-mediated abacavir formation by measuring half life at 4 uM in presence of 10 mM GSH by UPLC-MS analysis. The data set is classed as ADME. The conditions noted are these: pH 7.4, 4 µM. The method, boiled down:
as §3

Data set [10] relates to Human immunodeficiency virus 1. The data set can be described thus: Antiviral activity against HIV1 LAI infected in human 12D7 cells overexpressing p-gp assessed as reduction in P24 level at 1:1 ratio of test compound to abacavir incubated for 3 days followed by followed by replacement of fresh medium containing compound and measured after 3 days by ELISA. The data set is classed as functional, organism-based. As to conditions: M:B_Lai. The method, boiled down:
as §1

The nature of data set [11]: Produrg conversion in pH 7.4 PBS/30% methanol assessed as DTT-mediated darunavir formation by measuring half life at 4 uM in presence of 250 mM DTT by UPLC-MS analysis. The conditions noted are these: buffer, pH 7.4, 4 µM. The data set is classed as ADME. The method, boiled down:
as §3

Data set [12] can be described thus: Stability of compound in RPMI medium at 100 uM after 3 days by UPLC-MS analysis. Format: physicochemical. The conditions noted are these: read-out: Stability. The method, boiled down: as §2
Data set [13] in a line: Produrg conversion in pH 7.4 PBS/30% methanol assessed as GSH-mediated darunavir formation by measuring half life at 4 uM in presence of 10 mM GSH by UPLC-MS analysis. Format: ADME. The conditions noted are these: pH 7.4, 4 µM. The method, boiled down:
as §3

Data set [14] in a line: Stability of compound in PBS after 3 days by UPLC-MS analysis. The data set is classed as physicochemical. As to conditions: read-out: Stability.

Molecules are shown by their SMILES. The source made the active and inactive calls. The calls are words filed in the database; no cut-off is given here.

Regarding `Nc1nc(NC2CC2)c2ncn([C@H]3C=C[C@@H](CO)C3)c2n1` [ABACAVIR], in data set [1], the result was Active. In addition, the inhibition at 0.5 h on P-gp (ABCB1) [2] and at P-gp (ABCB1) [3] was below 10% throughout.
As for `Cc1c(OC(=O)CCCSSCCCC(=O)OC[C@@H]2C=C[C@H](n3cnc4c(NC5CC5)nc(N)nc43)C2)cccc1C(=O)N[C@@H](CSc1ccccc1)[C@H](O)CN1C[C@H]2CCCC[C@H]2C[C@H]1C(=O)NC(C)(C)C`, the remaining at 168 h in [4] is above 95%. Besides, in data set [1], the outcome was Active. Besides, the remaining at 168 h, 100 µM in data set [5] is above 95%. In addition, the t1/2 in data set [6] was found to be 10.3 h; in data set [7], 31.8 h; in data set [8], 1.2 h; in data set [9] it was 29.4 h.
As to `Cc1c(O)cccc1C(=O)N[C@@H](CSc1ccccc1)[C@H](O)CN1C[C@H]2CCCC[C@H]2C[C@H]1C(=O)NC(C)(C)C`, the outcome in [1] and in data set [10] was Active.
Regarding `CC(C)CN(C[C@@H](OC(=O)CCCSSCCCC(=O)OC[C@@H]1C=C[C@H](n2cnc3c(NC4CC4)nc(N)nc32)C1)[C@H](Cc1ccccc1)NC(=O)O[C@H]1CO[C@H]2OCC[C@H]21)S(=O)(=O)c1ccc(N)cc1`, the result in [1] was Active. The t1/2 turned out to be 21.3 h in data set [11], 34.5 h in [7], 36.3 h in data set [13] and 21.6 h in data set [9]. Further, the remaining at 72 h, 100 µM in data set [12] was above 95%. Moreover, the remaining at 72 h in [14] is above 95%.
In the case of `CC(C)CN(C[C@@H](O)[C@H](Cc1ccccc1)NC(=O)O[C@H]1CO[C@H]2OCC[C@H]21)S(=O)(=O)c1ccc(N)cc1`, the result in [1] and in data set [10] was Active.

Usually inhibition stands for the percentage by which the read-out fell short of the control.
